From ChEMBL document CHEMBL4177575 (Bioorg Med Chem, 2017) come the findings set out here.

Each structure is given as a SMILES string. Active and inactive are the calls of the source. No cut-off for these calls is given here.

Experiment [1] has as its system A549. Description: Induction of morphological changes in human A549 cells assessed as induction of nucleus bright green staining at 1.85 uM incubated for 12 hrs by acridine orange dye based inverted microscopy and fluorescence microscopy. It counts as functional, cell-based. The method, boiled down: (§1)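 Untreated control included. A549 cells exposed 12 h at 1.85 μM, then single-stained with acridine orange. Nuclei and morphology examined by inverted and fluorescence microscopy.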

The target of experiment [2] is Hepatocyte growth factor receptor (Homo sapiens, UniProt P08581). Description: Inhibition of c-MET (unknown origin) incubated for 10 mins using FAM-labeled peptide and ATP by mobility shift assay. In outline:
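Mobility shift assay in 384-well plates. Kinase buffer: 50 mM HEPES pH 7.5, 10 mM MgCl2, 0.0015% Brij-35, 2 mM DTT. Compound, diluted from a 500 μM DMSO stock, preincubated with enzyme 10 min at room temperature. FAM-labelled peptide and ATP then added and the reaction run at 28 °C. Stopped with EDTA-containing buffer and read on Caliper. Inhibition = (max−conversion)/(max−min)×100, with DMSO wells as max and enzyme-free wells as min.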

The test system of experiment [3] is A549. The experiment in a line: Induction of apoptosis in human A549 cells assessed as necrotic cell level at 12 uM incubated for 48 hrs by Annexin VFITC and propidium iodide staining based flow cytometry (reference value: 2.69%). It counts as functional. The method, boiled down:
(§2)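 A549 cells seeded in RPMI 1640 and treated 48 h at 3, 6 or 12 µM. Cells then stained with Annexin V-FITC plus propidium iodide, 30 min at 4 °C in the dark, and analysed on a FACS Calibur flow cytometer.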

The subject of experiment [4] is A549. The experiment in a line: Induction of apoptosis in human A549 cells assessed as viable cell level at 6 uM incubated for 48 hrs by Annexin VFITC and propidium iodide staining based flow cytometry (reference value: 93.27%). It counts as functional. The method, boiled down:
as §2
(In general: In flow cytometry, cells or beads pass a laser one at a time.)

Experiment [5] concerns A549. Description: Induction of apoptosis in human A549 cells assessed as late apoptotic cell level at 3 uM incubated for 48 hrs by Annexin VFITC and propidium iodide staining based flow cytometry (reference value: 3.4%). It counts as functional. The method, boiled down: as §2
Experiment [6] deals with A549. The experiment in a line: Induction of apoptosis in human A549 cells assessed as viable cell level at 3 uM incubated for 48 hrs by Annexin VFITC and propidium iodide staining based flow cytometry (reference value: 93.27%). It counts as functional. The method, boiled down: as §2
For experiment [7], the target named is Serine/threonine-protein kinase B-raf (Homo sapiens, UniProt P15056). The experiment in a line: Inhibition of BRAF (unknown origin) incubated for 10 mins using FAM-labeled peptide and ATP by mobility shift assay.
Serine/threonine-protein kinase B-raf, sequence (P15056 whole entry): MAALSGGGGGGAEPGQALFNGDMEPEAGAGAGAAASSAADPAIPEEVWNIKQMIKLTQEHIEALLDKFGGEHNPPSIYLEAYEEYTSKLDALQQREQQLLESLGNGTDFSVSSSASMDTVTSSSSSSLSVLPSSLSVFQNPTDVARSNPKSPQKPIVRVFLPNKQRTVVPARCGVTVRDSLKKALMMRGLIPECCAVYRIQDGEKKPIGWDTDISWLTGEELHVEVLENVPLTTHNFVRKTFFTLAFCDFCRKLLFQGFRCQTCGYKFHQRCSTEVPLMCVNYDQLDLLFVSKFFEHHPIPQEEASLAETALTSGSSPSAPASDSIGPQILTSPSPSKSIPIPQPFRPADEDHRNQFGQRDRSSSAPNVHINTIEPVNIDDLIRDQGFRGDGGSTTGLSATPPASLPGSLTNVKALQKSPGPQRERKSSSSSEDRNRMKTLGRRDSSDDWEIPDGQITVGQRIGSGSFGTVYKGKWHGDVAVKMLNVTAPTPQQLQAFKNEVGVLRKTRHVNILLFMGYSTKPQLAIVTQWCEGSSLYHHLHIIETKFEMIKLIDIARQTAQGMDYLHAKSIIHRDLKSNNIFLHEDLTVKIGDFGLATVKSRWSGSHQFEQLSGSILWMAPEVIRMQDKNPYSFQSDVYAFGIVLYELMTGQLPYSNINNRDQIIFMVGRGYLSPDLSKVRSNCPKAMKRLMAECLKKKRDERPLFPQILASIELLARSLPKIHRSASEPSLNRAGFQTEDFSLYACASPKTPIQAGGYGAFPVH
Experiment [8] relates to A549. Description: Cytotoxicity against human A549 cells assessed as reduction in cell viability incubated for 72 hrs by MTT assay. It counts as functional, cell-based. In outline:
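Cells grown in MEM with 10% FBS; about 4×10^3 cells per well, pre-incubated 24 h at 37 °C in 5% CO2, then exposed to compound for 72 h. Seven concentrations, threefold serial dilution from 100 ug/mL initial. MTT at 5 µg/mL terminal concentration for 4 h; formazan dissolved in DMSO, absorbance read at 492 nm against 630 nm reference. IC50 is the average of two determinations.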

In experiment [9] the test system is A549. The experiment in a line: Induction of apoptosis in human A549 cells assessed as late apoptotic cell level at 6 uM incubated for 48 hrs by Annexin VFITC and propidium iodide staining based flow cytometry (reference value: 3.4%). It counts as functional. In outline: as §2
The subject of experiment [10] is A549. The experiment in a line: Induction of morphological changes in human A549 cells assessed as induction of apoptotic bodies at 1.85 uM incubated for 12 hrs by acridine orange dye based inverted microscopy and fluorescence microscopy. It counts as functional, cell-based. The method, boiled down:
as §1

Hepatocyte growth factor receptor, sequence (P08581 whole entry): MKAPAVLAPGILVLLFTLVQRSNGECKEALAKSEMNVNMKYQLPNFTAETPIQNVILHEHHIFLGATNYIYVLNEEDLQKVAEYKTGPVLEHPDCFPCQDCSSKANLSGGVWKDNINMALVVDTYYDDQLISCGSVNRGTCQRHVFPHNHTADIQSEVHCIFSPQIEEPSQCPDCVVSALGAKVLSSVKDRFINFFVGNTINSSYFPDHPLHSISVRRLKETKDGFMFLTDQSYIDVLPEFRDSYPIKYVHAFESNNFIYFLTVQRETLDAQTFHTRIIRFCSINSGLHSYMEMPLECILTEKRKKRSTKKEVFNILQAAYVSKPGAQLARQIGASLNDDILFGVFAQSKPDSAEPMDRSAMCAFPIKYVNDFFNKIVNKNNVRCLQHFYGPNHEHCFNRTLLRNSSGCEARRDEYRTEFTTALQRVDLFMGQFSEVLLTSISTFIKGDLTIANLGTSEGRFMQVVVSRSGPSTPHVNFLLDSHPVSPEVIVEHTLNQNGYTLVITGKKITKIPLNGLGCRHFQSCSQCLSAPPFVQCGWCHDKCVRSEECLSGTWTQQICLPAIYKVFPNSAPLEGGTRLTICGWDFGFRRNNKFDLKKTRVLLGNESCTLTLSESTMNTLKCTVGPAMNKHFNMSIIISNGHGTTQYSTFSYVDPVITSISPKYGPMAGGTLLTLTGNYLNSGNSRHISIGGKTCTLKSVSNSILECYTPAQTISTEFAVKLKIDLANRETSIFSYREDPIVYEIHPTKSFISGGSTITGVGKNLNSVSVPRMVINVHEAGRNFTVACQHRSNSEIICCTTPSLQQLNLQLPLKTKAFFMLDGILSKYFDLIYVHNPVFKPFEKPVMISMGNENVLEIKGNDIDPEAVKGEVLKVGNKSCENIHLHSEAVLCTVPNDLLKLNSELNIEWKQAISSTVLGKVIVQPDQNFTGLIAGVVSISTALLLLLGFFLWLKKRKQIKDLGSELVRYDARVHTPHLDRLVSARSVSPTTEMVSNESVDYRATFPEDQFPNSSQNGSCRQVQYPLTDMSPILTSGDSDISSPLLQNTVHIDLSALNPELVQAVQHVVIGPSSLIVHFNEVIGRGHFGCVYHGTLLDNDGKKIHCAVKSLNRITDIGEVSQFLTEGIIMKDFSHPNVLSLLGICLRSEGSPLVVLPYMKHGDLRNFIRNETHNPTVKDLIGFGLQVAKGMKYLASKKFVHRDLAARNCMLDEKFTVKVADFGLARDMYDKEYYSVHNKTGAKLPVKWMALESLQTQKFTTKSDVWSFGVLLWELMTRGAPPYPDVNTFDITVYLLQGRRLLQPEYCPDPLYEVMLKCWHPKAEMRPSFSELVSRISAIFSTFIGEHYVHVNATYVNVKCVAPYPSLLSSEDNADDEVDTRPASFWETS

Consider `CNC(=O)c1cc(Oc2ccc(C3=NNC(c4cccc(Br)c4)C3)cc2)ccn1` (stereo unspecified), for which the result in the experiment on A549 [1] and with A549 [10] was Active. Moreover, the IC50 in [2] was determined as 0.54 µM; in experiment [7], 3.4 µM; in the experiment with A549 [8] (A549, 72 h), 2.84 µM. In addition, the Activity is 2.45% with A549 [3]; 81.93% in the experiment with A549 [4]; 4.51% with A549 [5]; 88.8% with A549 [6]; “Dose-dependent effect” in the experiment on A549 [8]; 9.11% in the experiment on A549 [9].

In general, IC50 refers to the concentration that inhibits the measured activity by half.
